The values that follow come from ChEMBL document CHEMBL1139238, “Preparation of two sets of 5,6,7-trioxygenated dihydroflavonol derivatives as free radical scavengers and neuronal cell protectors to oxidative damage” (Bioorg Med Chem, 2009).

Structures are written as SMILES. Calls of active or inactive are those of the source. No cut-off for these calls is given here.

Series [1] concerns PC-12. Briefly: Cytoprotective activity against H2O2-induced cell death in rat PC12 cells assessed as increase in cell viability at 16 ug/ml preincubated 2 hrs before H2O2 challenge measured after 4 hrs by MTT assay relative to control. The format is functional. A digest of the protocol:
(§1)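 PC12 cells from Shanghai Institute of Cell Biology, grown at 37 °C in 5% CO2 in high-glucose DMEM with 10% heat-inactivated calf serum and penicillin/streptomycin. Cells seeded at 6×10^3/well and used 36 h later. Compound in DMSO diluted in medium, 2 h pretreatment, then 500 µM H2O2 (final) for 4 h. MTT (5 mg/mL) for 3 h, formazan dissolved in DMSO, read at 570 nm. Gain is %OD(drug)/OD(normal) minus %OD(DMSO)/OD(normal).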
A general note: Formazan colour is commonly taken as a measure of viable cells.

Series [2] addresses Xanthine dehydrogenase/oxidase (Rattus norvegicus) (UniProt P22985). Briefly: Inhibition of xanthine oxidase assessed as formation of formazan after 2 hrs by spectrophotometry. Also on record: concentration or dose not given beside the values.
The subject of series [3] is PC-12. Kind of series: Cytoprotective activity against H2O2-induced cell death in rat PC12 cells assessed as increase in cell viability at 8 ug/ml preincubated 2 hrs before H2O2 challenge measured after 4 hrs by MTT assay relative to control. The format is functional. The procedure, abridged: as §1
In series [4] the test system is PC-12. Briefly: Cytoprotective activity against H2O2-induced cell death in rat PC12 cells assessed as increase in cell viability at 32 ug/ml preincubated 2 hrs before H2O2 challenge measured after 4 hrs by MTT assay relative to control. The format is functional. The procedure, abridged: as §1
The nature of series [5]: Antioxidant activity assessed as superoxide radical scavenging activity by spectrophotometry. The class given is functional. A digest of the protocol:
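Superoxide generated by NADH (78 μM), nitroblue tetrazolium (50 μM) and phenazine methosulfate (5 μM) in 16 mM Tris–HCl, pH 8.0, with compounds at various concentrations. Read at 560 nm after 5 min at room temperature. Blanks lack phenazine methosulfate; quercetin and vitamin C are references.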

Series [6] deals with Radical scavenging activity. Briefly: Antioxidant activity assessed as DPPH free radical scavenging activity by spectrophotometry. The format is functional. The procedure, abridged:
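DPPH (0.4 mg/mL) in methanol mixed with compounds (DMSO solutions) at various concentrations. Incubated 30 min at 37 °C, absorbance read at 517 nm. Methanolic DPPH alone serves as control; quercetin and vitamin C are the reference scavengers.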

The test system of series [7] is Liver. Kind of series: tissue or blood. To be noted: Rattus norvegicus, 1 h.
The subject of series [8] is PC-12. Briefly: Cytoprotective activity against H2O2-induced cell death in rat PC12 cells assessed as increase in cell viability preincubated 2 hrs before H2O2 challenge measured after 4 hrs by MTT assay. The format is functional, cell-based.
The target in series [9] is Xanthine dehydrogenase/oxidase (Rattus norvegicus) (UniProt P22985). Kind of series: Inhibition of xanthine oxidase assessed as formation of formazan at 16 ug/ml after 2 hrs by spectrophotometry.
In series [10] the test system is Liver. Kind of series: Antioxidant activity against FeSO4-induced lipid peroxidation in rat liver homogenate assessed as inhibition of malondialdehyde release at 6 to 100 uM after 1 hr by thiobarbituric acid assay relative quercetin. The class given is functional, tissue-based. A digest of the protocol: (§2)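 Rat (Sprague-Dawley) liver homogenate in ice-cold PBS; peroxidation driven by FeSO4 (4 μM) plus vitamin C (50 μM). Compounds at 0.1–100 μM, 37 °C for 1 h in capped tubes. Then 20% TCA for 30 min at room temperature, followed by 0.1 M HCl and 1% TBA at 99 °C for 1 h. After centrifugation, MDA read at 532 nm. Quercetin is the standard; n = 3, means ± SD.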

Series [11] relates to Liver. Kind of series: Antioxidant activity against FeSO4-induced lipid peroxidation in rat liver homogenate assessed as inhibition of malondialdehyde release at < 5 uM after 1 hr by thiobarbituric acid assay relative quercetin. The class given is functional, tissue-based. The procedure, abridged:
as §2

Chain of Xanthine dehydrogenase/oxidase (Rattus norvegicus) (P22985 whole entry, looked up): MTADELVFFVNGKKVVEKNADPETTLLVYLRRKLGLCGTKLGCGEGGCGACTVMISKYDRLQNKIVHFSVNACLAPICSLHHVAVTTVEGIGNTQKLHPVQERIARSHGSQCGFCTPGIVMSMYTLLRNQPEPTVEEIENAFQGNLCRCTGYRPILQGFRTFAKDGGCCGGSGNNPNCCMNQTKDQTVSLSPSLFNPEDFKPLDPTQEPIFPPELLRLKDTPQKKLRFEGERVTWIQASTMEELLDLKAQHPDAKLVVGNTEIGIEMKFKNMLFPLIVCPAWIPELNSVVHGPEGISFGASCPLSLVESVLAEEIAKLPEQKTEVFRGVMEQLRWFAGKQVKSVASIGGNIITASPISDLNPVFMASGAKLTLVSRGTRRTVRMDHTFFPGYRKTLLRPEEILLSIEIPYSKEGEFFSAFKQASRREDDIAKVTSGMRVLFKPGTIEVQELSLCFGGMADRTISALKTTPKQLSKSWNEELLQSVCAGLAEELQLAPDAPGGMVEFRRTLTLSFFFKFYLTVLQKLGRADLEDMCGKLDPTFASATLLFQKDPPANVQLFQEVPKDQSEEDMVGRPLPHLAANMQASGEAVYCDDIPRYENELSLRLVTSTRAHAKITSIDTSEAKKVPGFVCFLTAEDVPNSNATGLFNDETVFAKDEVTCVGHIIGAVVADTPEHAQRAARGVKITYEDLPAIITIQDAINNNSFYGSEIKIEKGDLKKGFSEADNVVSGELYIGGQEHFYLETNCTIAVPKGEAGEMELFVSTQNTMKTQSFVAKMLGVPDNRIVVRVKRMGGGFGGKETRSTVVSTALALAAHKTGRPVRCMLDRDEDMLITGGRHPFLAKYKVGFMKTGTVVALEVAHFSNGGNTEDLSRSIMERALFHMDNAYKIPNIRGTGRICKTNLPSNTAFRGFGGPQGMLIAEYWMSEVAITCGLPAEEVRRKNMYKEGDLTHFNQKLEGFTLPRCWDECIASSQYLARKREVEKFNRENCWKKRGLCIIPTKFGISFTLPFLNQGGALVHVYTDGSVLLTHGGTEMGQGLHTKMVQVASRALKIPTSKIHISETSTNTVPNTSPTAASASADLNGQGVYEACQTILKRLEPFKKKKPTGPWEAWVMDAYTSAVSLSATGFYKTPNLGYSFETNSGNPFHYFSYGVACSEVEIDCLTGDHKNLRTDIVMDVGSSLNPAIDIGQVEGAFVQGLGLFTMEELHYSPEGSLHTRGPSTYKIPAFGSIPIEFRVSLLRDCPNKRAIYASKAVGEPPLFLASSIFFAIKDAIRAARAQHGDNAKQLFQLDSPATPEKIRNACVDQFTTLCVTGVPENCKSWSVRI

Consider `COc1ccc([C@@H]2Oc3cc(OC)c(OC)c(OC)c3C(=O)[C@@H]2O)cc1` (racemic), for which the Activity in the series with PC-12 [1] is listed as 3.4%; in series [2], 24.9%; in the series on PC-12 [3], 0.6%; in the series with PC-12 [4] it was 2.1%.

As for `COc1cc2c(c(OC)c1OC)C(=O)[C@H](O)[C@H](c1ccccc1O)O2` (racemic), the EC50 (commonly the midpoint of the concentration-response curve) in series [5] is 164 µM; in [6], 82.4 µM. Further, in the series with Liver [7], the IC50 (usually the concentration that gives 50% inhibition) stood at 26.7 µM.

Regarding `COc1cc([C@@H]2Oc3cc(OC)c(OC)c(OC)c3C(=O)[C@@H]2O)cc(OC)c1O` (racemic), the half-maximal effective concentration (EC50) in series [5] came to 55.5 µM; in series [6], 54.1 µM. Also, in the series on Liver [7], half-maximal inhibition (IC50) was put at 10.4 µM.

Take `COc1cc2c(c(OC)c1OC)C(=O)[C@H](O)[C@@H](c1ccc(O)c(O)c1)O2` (racemic): the Activity in the series with PC-12 [1] came out at 56.1%; in series [2], 58.9%; with PC-12 [3], 40.5%; with PC-12 [4] it was 74.5%. Besides, the concentration giving a half-maximal response (EC50) in the series on PC-12 [8] turned out to be 33.1 µM; in series [5], 100 µM; in [6] it was 7.3 µM. Besides, the IC50 with Liver [7] stood at 10.4 µM; in series [9], 96.7 µM.

Take `COc1cc([C@@H]2Oc3cc(OC)c(OC)c(OC)c3C(=O)[C@@H]2O)cc(OC)c1OC` (racemic): the Activity turned out to be 9.2% in the series with PC-12 [1], 28.9% in [2], 2.1% in the series on PC-12 [3] and 15.1% in the series with PC-12 [4]. The same compound came in with an IC50 in the series with Liver [7] of 19.6 µM.

Take `COc1ccc([C@H]2Oc3cc(OC)c(O)c(OC)c3C(=O)[C@@H]2O)cc1` (racemic): the Activity in the series with PC-12 [1] was 37.2%; in series [2] it was 21.1%; with PC-12 [3] it was 19.5%; in the series with PC-12 [4], 53.6%. The values for the EC50 (in the series on PC-12 [8]; in series [6]) were 82.4 µM and 94.9 µM, respectively. Further, in the series on Liver [7], the IC50 was 11.9 µM.

As to `COc1cc2c(c(OC)c1O)C(=O)[C@H](O)[C@H](c1ccc3c(c1)OCO3)O2` (racemic), the Activity is listed as 0.3% with PC-12 [1], 12.5% in series [2], 0.1% in the series on PC-12 [3] and 0.5% in the series on PC-12 [4]. The EC50 in series [5] came out at 93.6 µM; in series [6], 18.4 µM. Moreover, the IC50 with Liver [7] was 6.4 µM.

Take `COc1ccc([C@@H]2Oc3cc(OC)c(O)c(OC)c3C(=O)[C@@H]2O)cc1OC` (racemic): the Activity in the series with PC-12 [1] is recorded as 19.8%; in [2], 74.3%; in the series with PC-12 [3] it was 2.9%; in the series on PC-12 [4], 22%. For the same compound, the EC50 in series [5] is 50 µM; in [6] it was 35.9 µM. In [9], the 50% inhibitory concentration (IC50) was determined as 16 µM.

As to `COc1cc2c(c(OC)c1OC)C(=O)[C@H](O)[C@@H](c1ccc(O)cc1)O2` (racemic), the Activity in the series on PC-12 [1] was 5.1%; in [2], 0.2%; in the series on PC-12 [3], -1.4%; in the series on PC-12 [4] it was 17.1%.

On to `COc1cc2c(c(OC)c1OC)C(=O)[C@H](O)[C@H](c1ccc3c(c1)OCO3)O2` (racemic), for which the Activity is recorded as 5.4% with PC-12 [1], 0.8% in series [2], 1.4% with PC-12 [3] and 4.5% with PC-12 [4]. For the same compound, the EC50 in series [5] turned out to be 80.3 µM.

As to `COc1ccc([C@@H]2Oc3cc(OC)c(OC)c(OC)c3C(=O)[C@@H]2O)cc1OC` (racemic), the Activity with PC-12 [1] was 1.9%; in [2], 46.6%; with PC-12 [3], -2.5%; in the series on PC-12 [4] it was 2.4%. In the series with Liver [7], this compound came in with an IC50 of 28.6 µM.

For the compound `COc1ccc([C@H]2Oc3cc(OC)c(OC)c(OC)c3C(=O)[C@@H]2O)cc1O` (racemic), the results for the EC50 in [5] and in series [6] were 112 µM and 124 µM, respectively.

With `COc1cc2c(c(OC)c1O)C(=O)[C@H](O)[C@@H](c1ccc(O)cc1)O2` (racemic), the Activity in the series on PC-12 [1] is given as 13.4%; in series [2], 19.8%; in the series on PC-12 [3] it was -3.8%; in the series on PC-12 [4], 19.1%. The 50% effective concentration (EC50) in series [6] was found to be 35.3 µM.

As for `COc1cc([C@@H]2Oc3cc(OC)c(O)c(OC)c3C(=O)[C@@H]2O)ccc1O` (racemic), the Activity is 0.5% in the series on PC-12 [1], 15.4% in series [2], -0.2% in the series on PC-12 [3] and 1.6% with PC-12 [4]. The EC50 in series [5] was determined as 97.2 µM; in series [6], 42.8 µM. This compound came in with an IC50 with Liver [7] of 1.9 µM.

With `COc1cc([C@H]2Oc3cc(OC)c(OC)c(OC)c3C(=O)[C@@H]2O)ccc1O` (racemic), the outcome in the series with Liver [10] was Active. For the same compound, in the series with Liver [11], the outcome was inactive. For the same compound, the EC50 turned out to be 97.1 µM in [5] and 27.8 µM in series [6]. In the series on Liver [7], this compound had a concentration for half-maximal inhibition (IC50) of 5.5 µM.

For `O=C1O[C@H]([C@@H](O)CO)C(O)=C1O` [ASCORBIC ACID], the values for the EC50 in [5] and in [6] were 256 µM and 154 µM, respectively.

Regarding `O=c1c(O)c(-c2ccc(O)c(O)c2)oc2cc(O)cc(O)c12` [QUERCETIN], the Activity in the series with PC-12 [1] came to 42.6%; in the series on PC-12 [3], 28.9%; in the series with PC-12 [4], 61.7%. Further, the 50% effective concentration (EC50) with PC-12 [8] was found to be 68.3 µM; in series [5], 40.6 µM; in [6], 5.5 µM. This compound also gave an IC50 in the series on Liver [7] of 6 µM.
